Data published in ChEMBL document CHEMBL1811814, “Synthesis and evaluation of indole, pyrazole, chromone and pyrimidine based conjugates for tumor growth inhibitory activities--development of highly efficacious cytotoxic agents” (Eur J Med Chem, 2010).

Key:
Assay type in all cases: functional
Design in all cases: scale not given: the % may be the effect or the level left
HOP-62 = experiment: Growth inhibition of human HOP62 cells assessed tumor cell growth at 10^-5 M
Summary of the method: (§1)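 NCI 60-human-tumor-cell-line panel screen. Each compound was tested at a single concentration of 10^-5 M, and percent growth of tumor cells was recorded for each cell line. Growth inhibition was expressed from these percent-growth values.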

SN12C = experiment: Growth inhibition of human SN12C cells assessed tumor cell growth at 10^-5 M; summary of the method: as §1
HCT-116 = experiment: Growth inhibition of human HCT116 cells assessed tumor cell growth at 10^-5 M; summary of the method: as §1
SNB-75 = experiment: Growth inhibition of human SNB75 cells assessed tumor cell growth at 10^-5 M
Summary of the method: (§2)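 Single-dose screen at 10^-5 M across the 60 human tumor cell line panel, run to NCI standards. The value is the percent growth of each cell line in the presence of compound. Compounds active at this dose moved on to five-concentration testing (10^-4 to 10^-8 M).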

SK-MEL-28 = experiment: Growth inhibition of human SK-MEL-28 cells assessed tumor cell growth at 10^-5 M; summary of the method: as §1
DU-145 = experiment: Growth inhibition of human DU145 cells assessed tumor cell growth at 10^-5 M; summary of the method: as §1
CAKI-1 = experiment: Growth inhibition of human Caki1 cells assessed tumor cell growth at 10^-5 M; summary of the method: as §1
OVCAR-8 = experiment: Growth inhibition of human OVCAR8 cells assessed tumor cell growth at 10^-5 M; summary of the method: as §1
M14 = experiment: Growth inhibition of human M14 cells assessed tumor cell growth at 10^-5 M; summary of the method: as §1
HL-60(TB) = experiment: Growth inhibition of human HL-60(TB) cells assessed tumor cell growth at 10^-5 M
Summary of the method: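 HL-60(TB), part of the 60-line panel, tested at a single concentration of 10^-5 M. The read-out is percent tumor cell growth relative to untreated growth.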

SW-620 = experiment: Growth inhibition of human SW620 cells assessed tumor cell growth at 10^-5 M; summary of the method: as §2
Malme-3M = experiment: Growth inhibition of human MALME-3M cells assessed tumor cell growth at 10^-5 M; summary of the method: as §1
A549 = experiment: Growth inhibition of human A549 cells assessed tumor cell growth at 10^-5 M; summary of the method: as §1
OVCAR-5 = experiment: Growth inhibition of human OVCAR5 cells assessed tumor cell growth at 10^-5 M; summary of the method: as §1
LOX IMVI = experiment: Growth inhibition of human LOXIMVI cells assessed tumor cell growth at 10^-5 M; summary of the method: as §1
EKVX = experiment: Growth inhibition of human EKVX cells assessed tumor cell growth at 10^-5 M; summary of the method: as §1
SNB-19 = experiment: Growth inhibition of human SNB19 cells assessed tumor cell growth at 10^-5 M; summary of the method: as §2
[1] = Growth inhibition of human Hs 578T cells assessed tumor cell growth at 10^-5 M; summary of the method: as §1
OVCAR-4 = experiment: Growth inhibition of human OVCAR4 cells assessed tumor cell growth at 10^-5 M; summary of the method: as §1
T47D = experiment: Growth inhibition of human T47D cells assessed tumor cell growth at 10^-5 M; summary of the method: as §2
SK-MEL-5 = experiment: Growth inhibition of human SK-MEL-5 cells assessed tumor cell growth at 10^-5 M; summary of the method: as §1
TK-10 = experiment: Growth inhibition of human TK10 cells assessed tumor cell growth at 10^-5 M; summary of the method: as §2
SR = experiment: Growth inhibition of human SR cells assessed tumor cell growth at 10^-5 M; summary of the method: as §2
U-251 = experiment: Growth inhibition of human U251 cells assessed tumor cell growth at 10^-5 M; summary of the method: as §2
SK-OV-3 = experiment: Growth inhibition of human SKOV3 cells assessed tumor cell growth at 10^-5 M; summary of the method: as §1
NCI/ADR-RES = experiment: Growth inhibition of human NCI/ADR-RES cells assessed tumor cell growth at 10^-5 M; summary of the method: as §1
UO-31 = experiment: Growth inhibition of human UO31 cells assessed tumor cell growth at 10^-5 M; summary of the method: as §2
UACC-62 = experiment: Growth inhibition of human UACC62 cells assessed tumor cell growth at 10^-5 M; summary of the method: as §2
NCI-H226 = experiment: Growth inhibition of human NCI-H226 cells assessed tumor cell growth at 10^-5 M; summary of the method: as §1
NCI-H322M = experiment: Growth inhibition of human NCI-H322M cells assessed tumor cell growth at 10^-5 M; summary of the method: as §1
SF-268 = experiment: Growth inhibition of human SF268 cells assessed tumor cell growth at 10^-5 M; summary of the method: as §1
MDA-MB-468 = experiment: Growth inhibition of human MDA-MB-468 cells assessed tumor cell growth at 10^-5 M; summary of the method: as §1
SK-MEL-2 = experiment: Growth inhibition of human SK-MEL-2 cells assessed tumor cell growth at 10^-5 M; summary of the method: as §1
786-0 = experiment: Growth inhibition of human 786-0 cells assessed tumor cell growth at 10^-5 M; summary of the method: as §1
MOLT-4 = experiment: Growth inhibition of human MOLT4 cells assessed tumor cell growth at 10^-5 M; summary of the method: as §1
K562 = experiment: Growth inhibition of human K562 cells assessed tumor cell growth at 10^-5 M; summary of the method: as §1
SF-539 = experiment: Growth inhibition of human SF539 cells assessed tumor cell growth at 10^-5 M; summary of the method: as §1
NCI-H522 = experiment: Growth inhibition of human NCI-H522 cells assessed tumor cell growth at 10^-5 M; summary of the method: as §1
MCF7 = experiment: Growth inhibition of human MCF7 cells assessed tumor cell growth at 10^-5 M; summary of the method: as §1
HCT-15 = experiment: Growth inhibition of human HCT15 cells assessed tumor cell growth at 10^-5 M; summary of the method: as §1
COLO 205 = experiment: Growth inhibition of human COLO205 cells assessed tumor cell growth at 10^-5 M; summary of the method: as §1
SF-295 = experiment: Growth inhibition of human SF295 cells assessed tumor cell growth at 10^-5 M; summary of the method: as §1
[2] = Growth inhibition of human […] cells assessed tumor cell growth at 10^-5 M; summary of the method: as §1
ACHN = experiment: Growth inhibition of human ACHN cells assessed tumor cell growth at 10^-5 M; summary of the method: as §1
KM12 = experiment: Growth inhibition of human KM12 cells assessed tumor cell growth at 10^-5 M; summary of the method: as §1
IGROV-1 = experiment: Growth inhibition of human IGROV1 cells assessed tumor cell growth at 10^-5 M; summary of the method: as §1
NCI-H460 = experiment: Growth inhibition of human NCI-H460 cells assessed tumor cell growth at 10^-5 M; summary of the method: as §1
MDA-MB-435 = experiment: Growth inhibition of human MDA-MB-435 cells assessed tumor cell growth at 10^-5 M; summary of the method: as §1
NCI-H23 = experiment: Growth inhibition of human NCI-H23 cells assessed tumor cell growth at 10^-5 M; summary of the method: as §1
RXF 393 = experiment: Growth inhibition of human RXF393 cells assessed tumor cell growth at 10^-5 M; summary of the method: as §1
PC-3 = experiment: Growth inhibition of human PC3 cells assessed tumor cell growth at 10^-5 M; summary of the method: as §1
MDA-MB-231 = experiment: Growth inhibition of human MDA-MB-231 cells assessed tumor cell growth at 10^-5 M; summary of the method: as §1
OVCAR-3 = experiment: Growth inhibition of human OVCAR3 cells assessed tumor cell growth at 10^-5 M; summary of the method: as §1
A498 = experiment: Growth inhibition of human A498 cells assessed tumor cell growth at 10^-5 M; summary of the method: as §1
HT-29 = experiment: Growth inhibition of human HT-29 cells assessed tumor cell growth at 10^-5 M; summary of the method: as §1

For `Cc1ccc(S(=O)(=O)N2C(=O)/C(=C\c3cn(S(=O)(=O)c4ccc(C)cc4)c4ccccc34)c3ccccc32)cc1`, the Activity (HOP-62) was 80.2%, the Activity (SN12C) was 98.9% and the Activity (HCT-116) was 83.1%. The Activity (SNB-75) was 40.2%, the Activity (SK-MEL-28) was 100.5% and the Activity (DU-145) was 100%. The Activity (CAKI-1) was 89.6%, the Activity (OVCAR-8) was 76% and the Activity (M14) was 100.7%. The Activity (HL-60(TB)) was 85.6%, the Activity (SW-620) was 94.8% and the Activity (Malme-3M) was 97.7%. For the same compound, the Activity (A549) was 87.4%, the Activity (OVCAR-5) was 96.2% and the Activity (LOX IMVI) was 82.3%. For the same compound, the Activity (EKVX) was 99.9%, the Activity (SNB-19) was 82.9% and the Activity [1] was 74.8%. For the same compound, the Activity (OVCAR-4) was 100.5%, the Activity (T47D) was 94.8% and the Activity (SK-MEL-5) was 98.1%. For the same compound, the Activity (TK-10) was 65.5%, the Activity (SR) was 70.4% and the Activity (U-251) was 76.2%. It also gave an Activity (SK-OV-3) of 81%, an Activity (NCI/ADR-RES) of 95.6% and an Activity (UO-31) of 77.1%. The Activity (UACC-62) was 82.1%, the Activity (NCI-H226) was 97.5% and the Activity (NCI-H322M) was 102.4%. For the same compound, the Activity (SF-268) was 84.9%, the Activity (MDA-MB-468) was 103.8% and the Activity (SK-MEL-2) was 68.1%. It also gave an Activity (786-0) of 71.2%, an Activity (MOLT-4) of 90.4% and an Activity (K562) of 83.9%. For the same compound, the Activity (SF-539) was 88%, the Activity (NCI-H522) was 49.7% and the Activity (MCF7) was 93.9%. The Activity (HCT-15) was 97.4%, the Activity (COLO 205) was 107.3% and the Activity (SF-295) was 91.8%. The Activity [2] was 92.6%, the Activity (ACHN) was 91.3% and the Activity (KM12) was 103.9%. The Activity (IGROV-1) was 105%, the Activity (NCI-H460) was 93.2% and the Activity (MDA-MB-435) was 109.2%. The Activity (NCI-H23) was 96.5%, the Activity (RXF 393) was 77% and the Activity (PC-3) was 71.7%. The Activity (MDA-MB-231) was 84.2%, the Activity (OVCAR-3) was 107.8% and the Activity (A498) was 96.8%. The Activity (HT-29) was 90%.
